# Screening results from PubChem.
# An excerpt weighted towards active compounds, which were near 5.3% of everything screened.
# HIV Rev-RRE inh: HIV-1 Rev-RRE binding inhibitors, primary screen, biochemical, FRET, protein-RNA interaction; Rev peptide-RRE RNA binding; AID 704, 2007; P05866; 97,000 compounds, 0.79% hits; inhibition, % at 8 µM;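 active means inhibition above the screen-wide mean plus 3 SD, cut at about 35% in these data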
#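 Probe or stimulus: fluorescein-Rev peptide as binding partner; assay system: Cy5-tagged RRE RNA duplex with fluorescein-tagged Rev peptide; timing: 5 min compound–RNA preincubation, then 15 min with peptide, 25 °C; medium: HEPES pH 7.5 buffer with KCl, MgCl2, NaCl and EDTA; signal: fluorescein-to-Cy5 FRET, 480 nm excitation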
# PLK1 inh: human PLK1 kinase inhibitors, primary screen, biochemical, TR-FRET; Serine/threonine-protein kinase PLK1 (Homo sapiens), P53350; recombinant PLK1 kinase, TR-FRET peptide phosphorylation; inhibition, % at 10 µM; 97,000 compounds, 0.53% hits;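 active means inhibition of 50% or more in the single-concentration screen; inactive means inhibition below 50%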
# FAK inh: FAK kinase inhibitors, primary screen, biochemical. inhibition, %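 (tested at 7 µM)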. 97,000 compounds, 0.84% hits. AID 727, 2007. biochemical FAK kinase activity assay; in the data active means inhibition above about 19%
# Target sequence (Q05397 whole entry, looked up): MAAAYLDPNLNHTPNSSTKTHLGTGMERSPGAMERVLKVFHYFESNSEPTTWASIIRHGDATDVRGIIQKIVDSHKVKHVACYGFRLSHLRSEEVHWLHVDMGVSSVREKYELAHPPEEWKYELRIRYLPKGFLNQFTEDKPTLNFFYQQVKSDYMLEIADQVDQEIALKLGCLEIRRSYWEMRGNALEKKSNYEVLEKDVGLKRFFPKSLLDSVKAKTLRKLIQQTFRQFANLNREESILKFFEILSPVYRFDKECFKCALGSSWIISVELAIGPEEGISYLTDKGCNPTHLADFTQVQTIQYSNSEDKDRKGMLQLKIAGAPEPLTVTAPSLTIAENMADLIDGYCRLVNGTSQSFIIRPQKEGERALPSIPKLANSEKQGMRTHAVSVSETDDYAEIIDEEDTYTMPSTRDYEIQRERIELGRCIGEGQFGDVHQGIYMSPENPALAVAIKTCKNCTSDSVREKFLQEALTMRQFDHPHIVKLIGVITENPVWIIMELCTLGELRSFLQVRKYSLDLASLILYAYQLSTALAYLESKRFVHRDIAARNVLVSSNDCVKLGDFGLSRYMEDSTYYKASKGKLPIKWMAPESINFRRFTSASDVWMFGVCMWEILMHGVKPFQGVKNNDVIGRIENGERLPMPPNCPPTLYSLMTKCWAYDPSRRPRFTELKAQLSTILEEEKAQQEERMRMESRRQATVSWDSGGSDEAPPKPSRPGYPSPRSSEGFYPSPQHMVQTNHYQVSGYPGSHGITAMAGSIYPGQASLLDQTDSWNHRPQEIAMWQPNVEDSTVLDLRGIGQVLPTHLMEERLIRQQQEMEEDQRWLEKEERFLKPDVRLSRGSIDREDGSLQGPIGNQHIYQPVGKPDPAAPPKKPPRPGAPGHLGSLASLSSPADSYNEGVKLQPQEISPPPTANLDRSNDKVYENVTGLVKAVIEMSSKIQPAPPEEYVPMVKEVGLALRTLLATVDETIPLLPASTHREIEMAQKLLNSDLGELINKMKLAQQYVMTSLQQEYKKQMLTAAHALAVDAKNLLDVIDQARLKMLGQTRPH
# Cav32 inh: Cav3.2 calcium influx blockers – cell-based, Fluo-4 calcium fluorescence, FDSS, MLSMR library, primary screen; Voltage-dependent T-type calcium channel subunit alpha-1H (Homo sapiens), O95180; Cav3.2-expressing cells; stronger effect = lower value; B-score at 10 µM; 100,000 compounds, 4% hits; AID 449739, 2010;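 active means single-dose well whose peak fluorescence ratio is a statistical outlier from its plate by either plate-standardised score or position-corrected B-score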
# PLK1 PBD inh: Plk1 polo box domain binding inhibitors, primary screen, biochemical, fluorescence polarization | Plk1 PBD phosphopeptide binding | Serine/threonine-protein kinase PLK1 (Homo sapiens), P53350 | 97,000 compounds, 0.13% hits | AID 693, 2007 | inhibition, %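 (tested at about 20 µM)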; in the data active means inhibition above about 34%, passing the limit was not always enough
# EphB4 antag: EphB4-ephrin-B2 interaction antagonists, primary screen, biochemical, TNYL-RAW peptide probe, fluorescence polarization; Ephrin type-B receptor 4 (Homo sapiens), P54760; EphB4 LBD / TNYL-RAW-Alexa532 peptide; inhibition, % at 7 µM; 97,000 compounds, 0.15% hits;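 active means inhibition above the screen-wide mean inhibition plus 3 SD, cut at about 15% in these data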
# A number is an active result; 0 = inactive; - = no result shown; [ ] = another dose, or the depositor's remark.
SMILES,HIV Rev-RRE inh,PLK1 inh,FAK inh,Cav32 inh,PLK1 PBD inh,EphB4 antag
O=C(COC(=O)c1c[nH]c(=O)[nH]c1=O)NCc1ccccc1,0,0,0,0,0,0
CCOc1ccccc1N1CCN(c2nc3ccccc3nc2C(C#N)C(=O)OC)CC1 (centres undefined),0,0,0,-7.6,0,0
CCOc1cc(C2C(C#N)=C(N)SC(N)=C2C#N)ccc1OCCN1CCOCC1,75,0,0,0,0,0
CCN(CC)S(=O)(=O)c1cccc(C(=O)Nc2cc(C)cc(C)c2)c1,0,0,0,-3.4,0,0
COCCCNc1oc(COc2ccc(Cl)cc2Cl)nc1C#N,0,0,0,-5.59,0,0
O=C1C2C(C(=O)N1/N=C/c1cc([N+](=O)[O-])ccc1O)C1C=CC2C12CC2 (centres undefined),0,0,0,0,0,0
Clc1ccc(SCc2cc(-c3ccc(Cl)cc3)on2)cc1,0,0,0,0,0,0
CC1=C(C(=O)OC(C)C)C(c2ccc(Br)s2)NC(=O)N1C (centres undefined),0,0,0,-4.44,0,0
O=C(CCN1CCN(c2ccc(Cl)cc2)CC1)Nc1ccccc1F,0,0,0,0,0,0
O=C(CSc1nc(O)c(Cc2ccccc2)c(=O)n1-c1ccccc1)N1CCOCC1,0,0,0,0,0,0
NC(=O)CCn1nc(-c2ccccc2)c2ccccc2c1=O,-,-,-,0,-,-
CCCCOC(=O)Nc1ccc(C(=O)OCCC)cc1,0,0,0,0,0,0
CN(Cc1ccccc1)C(=O)CC(c1ccccc1)c1cc(Cl)ccc1O (centres undefined),0,0,0,-,0,0
Cc1nc2cc(-c3cccc(F)c3)nn2c(C)c1CCC(=O)NC(C)CCc1ccco1 (centres undefined),0,0,0,-5.48,0,0
N#C/C(=C/c1ccc(Sc2nc3ccccc3[nH]2)o1)c1cccc(F)c1,0,0,0,-4.45,0,0
COc1ccc(C(c2nnnn2Cc2ccc(F)cc2)N2CCN(c3ccccc3)CC2)cc1 (centres undefined),0,0,0,-5.8,0,0
COc1ccc(CSCC(=O)N/N=C/c2ccccc2OCc2ccccc2)cc1,0,0,0,-5.8,0,0
CCC(C)OC(=O)C1=C(C)OC23OC(N)=C(C#N)C12C(=O)c1ccccc13 (centres undefined),0,0,0,-2.7,0,0
Cc1cccc(S(=O)(=O)C(C#N)c2nc3ccccc3nc2N2CC(C)OC(C)C2)c1 (centres undefined),0,0,0,0,0,0
CN(CC(=O)Nc1ccc(C#N)cc1)Cc1ccc(Cl)cc1Cl,0,0,0,-4.2,0,0
CCOc1cc(S(=O)(=O)Nc2ccccc2CC)ccc1Cl,0,0,0,-5.8,0,0
CS(=O)(=O)c1ccc(-c2cc(Br)sc2-c2ccc(F)cc2)cc1,-,-,-,0,-,-
Cc1nc(N2CCC(C)CC2)c2nnn(Cc3ccccc3)c2n1,0,0,0,0,0,0
COC(=O)CN1C(c2ccccc2)=Nc2ccc(Cl)cc2C1c1ccccc1 (centres undefined),0,0,0,-6.7,0,0
C=CCN(CCNP(=O)(OCC)OCC)CP(=O)(OCC)OCC,0,0,0,0,0,0
SMILES,HIV Rev-RRE inh,PLK1 inh,FAK inh,Cav32 inh,PLK1 PBD inh,EphB4 antag
Cc1cccc(NC(=O)c2sc3nc4c(c(-c5cccs5)c3c2N)CN(C)CC4)c1,71,0,0,0,0,0
Cc1[nH]n2c(=O)c3c(nc2c1-c1ccccc1)CCC3,0,0,0,0,0,0
NNC(=O)c1cccc(COc2cccc(Br)c2)c1,0,0,0,0,0,0
CC(C)(C)c1csc(SCC(=O)Nc2ccc(Cl)cn2)n1,0,0,0,0,0,0
COC(=O)C(NNc1ccccc1C)(NC(=O)c1ccc(F)cc1)C(F)(F)F (centres undefined),0,0,0,-4.9,0,0
CCc1nc(SCc2ccc(F)cc2)[nH]c(=O)c1C#N,0,0,0,-7.7,0,0
O=C(Nc1ccccc1-c1ccccc1)c1ccc(NC(=O)c2ccco2)cc1,0,0,0,-5.5,0,0
O=[N+]([O-])c1ccc(Nc2ccc3ccccc3c2)nc1,0,0,0,0,0,0
COc1ccccc1CNC(=O)C1CC2Cn3c(nc4cc(Cl)c(Cl)cc43)C2N1C (centres undefined),-,-,-,0,-,-
NC(=O)c1sc2nc(N3CCOCC3)c3c(c2c1N)CCCC3,0,0,0,0,0,0
CC1Cc2nc(SCC(=O)c3ccccc3)n(Cc3ccccc3)c(=O)c2S1 (centres undefined),0,0,0,-6.3,0,0
Cc1ccc(C(=O)C2C(c3ccc(-c4ccccc4[N+](=O)[O-])o3)NC(=O)NC2(O)C(F)(F)F)cc1 (centres undefined),0,0,0,-7.1,0,0
Cc1cc(NC(=O)CCC(=O)N(Cc2cccs2)C(C(=O)NC2CCCC2)c2ccncc2)no1 (centres undefined),-,-,-,0,-,-
N#C/C(=C/c1ccc(N2CCCCC2)o1)c1cccc(F)c1,98.7[fluorescence artefact?],0,0,-5.6,0,0
C/C(=N\Nc1cc(Cl)nc(C)n1)c1ccc(C)cc1,0,0,0,0,0,0
CCSc1nc2c(sc3ccccc32)c(=O)n1C(C)C,0,0,0,0,0,0
Clc1cccc(Cl)c1CSc1cc2c(nn1)-c1ccccc1CC2,0,0,0,-3.95,0,0
CC(C(N)=O)N1C(=O)c2cccc3cccc1c23 (centres undefined),0,0,0,0,0,0
CC(C)N1C(=O)CC(Nc2ccc(N3CCOCC3)cc2)C1=O (centres undefined),0,0,0,0,0,0
COCc1cc(C)nc(OCC(=O)N/N=C/c2cc(C)n(-c3c(C)cccc3C)c2C)c1C#N,0,0,0,-4.4,0,0
Cn1ncc(C#N)c1/N=C/N(Cc1ccccc1)Cc1ccccc1,0,0,0,-8.4,0,0
